FLuc stim CS – firefly luciferase counter-screen for stimulation assays | P08659 | ATPlite luciferase biochemical, luminescence, 10 min; 0 = ATP-free wells, 1 = DMSO control | activation factor at 10 µM | 200,000 tested, under 10 active;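 active means luciferase activation factor, scaled between plate controls, of at least 2 with compound at 10 µM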
Target sequence (P08659 whole entry, looked up): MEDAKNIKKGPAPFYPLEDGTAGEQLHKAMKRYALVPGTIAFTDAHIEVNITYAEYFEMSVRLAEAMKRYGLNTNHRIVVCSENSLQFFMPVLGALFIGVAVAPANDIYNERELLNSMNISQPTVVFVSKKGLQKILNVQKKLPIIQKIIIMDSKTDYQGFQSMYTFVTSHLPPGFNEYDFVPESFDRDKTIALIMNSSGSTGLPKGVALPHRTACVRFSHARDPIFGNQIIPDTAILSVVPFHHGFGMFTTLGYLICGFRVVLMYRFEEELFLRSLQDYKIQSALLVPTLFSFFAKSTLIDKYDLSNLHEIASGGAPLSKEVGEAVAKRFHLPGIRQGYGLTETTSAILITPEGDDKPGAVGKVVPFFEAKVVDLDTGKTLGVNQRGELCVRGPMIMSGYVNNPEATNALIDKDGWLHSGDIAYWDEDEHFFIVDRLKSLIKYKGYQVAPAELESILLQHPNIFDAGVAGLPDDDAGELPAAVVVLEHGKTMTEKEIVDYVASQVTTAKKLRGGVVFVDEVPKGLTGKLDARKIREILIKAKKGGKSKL
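System: Luciferase/luciferin detection reagent, cell-free biochemical luciferase assay | Medium: PBS buffer for ATP | Dosing: Test compounds dosed from 2 mM stocks in 100% DMSO | Timing: 10 min at ambient temperature | Signal: Luminescence measurement of luciferase light output | Evaluation: Luciferase activation, seen as luminescence increase over controls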
PPC-1+TRAIL kill – compounds killing PPC-1 cancer cells with TRAIL present (potentiator screen, no TRAIL-free arm). PPC-1 cells + TRAIL, ATPLite viability luminescence. cell killing (% activity), % at 4 µM or 5 µM. 0.41% of 220,000 active. AID 1443;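 active means cell killing above 50% in the first pass at 4 µM, then a duplicate retest at 5 µM averaging 50% or more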;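 further: plate controls were cells with TRAIL plus DMSO for no effect and medium-only wells lacking cells for full effect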
TRAIL sens C8 – caspase-8 TRAIL sensitization | NB7+C8 cells + TRAIL, ATPlite viability luminescence | inhibition (viability loss, TRAIL sensitization), % at 10 µM | 1% of 360,000 active | AID 624354;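 active means compounds causing at least 50% loss of cell viability in the single-dose screen, relative to plate controls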
FLuc inhib CS – inhibits firefly luciferase, flagging false hits in luciferase inhibition screens. P08659. ATPLite firefly luciferase biochemical luminescence, 10 min. inhibition, % at 10 µM. 1.5% of 200,000 active;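 active means inhibition above about 50% when tested at 10 µM, limit read from the data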
* marks the source's active call; other numbers are inactive results; . = not tested or not shown. Compounds with a hit are over-represented: about 1.6% of the library has one in this group of screens.

SMILES	FLuc stim CS	PPC-1+TRAIL kill	TRAIL sens C8	FLuc inhib CS
CC(=O)Nc1ccc(N/C=C/C(=O)c2ccc(Cl)cc2)cc1	.	.	13	.
CCc1ccc2oc(-c3ccc(OC)cc3)cc(=Nc3c(C)n(C)n(-c4ccccc4)c3=O)c2c1	0.7	45	20	32
CCCC(=O)Nc1ccccc1NC(=O)c1ccc(OCC)cc1	1	12	-2	1
COc1ccc2c(c1)O/C(=C\c1sccc1C)C2=O	0.1	14	11	86*
O=C(O)Cc1ccc2sc(-c3ccccc3)nc2c1	0.6	9	25	43
COc1ccccc1C(=O)NCC(=O)N/N=C/c1cc(Br)ccc1OC(=O)/C=C\c1ccco1	1.1	19	44	-5
O=C(Nc1nc2ccccc2[nH]1)c1cc(F)cc(F)c1	.	.	41	.
O=C(Nc1ccc(N2CCOCC2)c(F)c1)c1cccs1	.	.	56*	.
c1ccc(OCCn2c(-c3ccco3)nc3ccccc32)cc1	1	8	0	-3
Cc1nc2c(o1)C(=O)c1ccccc1C2=Nc1ccccc1	.	.	95*	.
O=C1CN(Cc2nc3cc(Cl)ccc3c(=O)[nH]2)CCN1	.	18	4	.
Cc1nc(Cl)c(C(=O)NCc2ccccc2)c(C)c1Cl	1.1	24	13	-6
Cn1cnnc1SCc1ccc(C(=O)N/N=C/c2cccs2)cc1	0.4	23	28	65*
Cc1ccc(/C=C/C(=O)c2c(C)nc3ccccn23)cc1	0.5	7	22	54*
COc1ccccc1OCC(=O)N/N=C/C=C/c1ccc([N+](=O)[O-])o1	1.1	-14	24	-10
c1ccc(-c2nnc3sc(CN4CCC5(CC4)OCCO5)cn23)cc1	1.1	5	65*	-7
O=C1C2C3C=CC(CC3)C2C(=O)N1/N=C/c1ccc(O)cc1 (configuration not stated)	0.4	26	31	63*
Brc1ccccc1-n1nnc(-c2nccs2)n1	0.5	12	11	51*
Cc1cc(Cl)ccc1OCCCC(=O)NN	1	16	0	-4
Cc1cc(C(=O)NC2CCCc3c2cnn3-c2cc(F)cc(F)c2)nn1C (configuration not stated)	.	.	32	.
CCOc1ccc(C)cc1S(=O)(=O)Nc1cccnc1	.	.	13	.
Clc1ccccc1OCc1nc(-c2ccc(Br)o2)no1	1	13	-2	1
COc1ccc(/C=C(\C#N)C(=O)Nc2ccccn2)cc1	.	.	3	.
O=C(Nc1ccc(NC(=O)c2cccs2)cc1)c1cccs1	.	.	12	.
CC(/C=N\NC(=O)c1cc(C)oc1C)=C\c1ccccc1	0.2	43	49	76*
SMILES	FLuc stim CS	PPC-1+TRAIL kill	TRAIL sens C8	FLuc inhib CS
CN(NC(=O)C(C)(C)C)c1nc(-c2ccccc2)nnc1C(F)(F)F	1	19	56*	-4
O=C(N/N=C/c1ccccc1Cl)c1ccc(F)cc1	0.2	29	45	78*
O=C(NCCN1CCOCC1)NC1(C(F)(F)F)Oc2ccc(Cl)cc2O1 (configuration not stated)	1	15	52*	-2
CCc1ccc(NC(=O)c2noc3c2CCC3)cc1	0.4	4	28	64*
COc1cccc(NC(=O)COc2ccccc2C(N)=O)c1	0.3	50	40	68*
C=CC(=O)N1C/C(=C/c2ccc(Cl)cc2)C(=O)/C(=C\c2ccc(Cl)cc2)C1	.	.	93*	.
COc1cccc(-c2cc3nc(-c4ccccc4)cc(N4CCN(C(=O)c5ccoc5)CC4)n3n2)c1	.	.	79*	.
O=C(CNC(=O)c1cccs1)c1ccc(F)cc1	0.5	21	41	52*
Cc1ccc(O)c(NC(=O)c2ccc3c(c2)C(=O)N(CC(C)C)C3=O)c1	.	.	19	.
CC(C)Cc1cc(C(=O)Nc2ccc(Br)cc2)no1	.	14	6	.
Cc1c(CC(=O)O)c(=O)oc2cc(OCc3ccc(Br)cc3)ccc12	.	.	21	.
CCOC(=O)C(=C1Nc2ccccc2N1)n1c(-c2cccnc2)nc2ccccc21	.	.	71*	.
COc1ccc(-c2nnc(-c3cc4ccccc4oc3=O)o2)cc1	0.9	16	-4	5
O=C(Nc1ccc(Nc2ccccc2)cc1)c1ccc(Cl)cc1[N+](=O)[O-]	.	.	1	.
Cc1cc(O)c2c(c1O)C(=O)[C@]13C(=C2O)C(=O)[C@@H]2[C@@H](O)[C@H]1[C@@H]1[C@H](O)[C@H]3C(=O)C3=C(O)c4c(O)cc(C)c(O)c4C(=O)[C@]312	.	.	48*	.
O=C(COc1ccccc1)Nc1ccc(-c2ccc(N3CCOCC3)nn2)cc1	.	.	12	.
Cc1ccc(NC(=O)c2cc(-c3cc(F)ccc3OCC3CCCO3)n[nH]2)cc1NS(C)(=O)=O (configuration not stated)	.	.	6	.
Cc1ccsc1C(=O)N/N=C/c1ccc2c(c1)OCO2	0.4	25	29	64*
CC(=O)c1ccccc1OCC(O)CN1CCN(CCN2C(=O)c3cccc4cccc(c34)C2=O)CC1 (configuration not stated)	1	27	60*	-3
Clc1ccc2nc3c4ccccc4cnn3c2c1	0.4	32	40	63*
Cc1cccc(C(=O)O/N=C(\N)c2ccccn2)c1	.	.	87*	.
N/C(=N\OC(=O)c1ccc2ccccc2c1)c1ccccc1Cl	.	.	93*	.
CCn1nc(C(=O)OCC(=O)c2cc(C)n(Cc3cccs3)c2C)c2ccccc2c1=O	0.4	-2	21	58*
COc1ccc(C(=O)N/N=C/c2cccnc2)cc1	.	.	52*	.
CC1CN(C2=Nc3cccc4cccc2c34)CC(C)O1 (configuration not stated)	1	10	-12	0
SMILES	FLuc stim CS	PPC-1+TRAIL kill	TRAIL sens C8	FLuc inhib CS
COc1cccc(C(=O)O/N=C(\N)c2ccccn2)c1	.	.	79*	.
C#CCOCCOCCOCCNc1nc(N2CCN(C(=O)CCCCCCCCCCNC(=O)[C@H]([C@@H](C)CC)n3cc(CCCCCN)nn3)CC2)nc(N2CCN(C(=O)CCCCCCCCCCNC(=O)[C@@H]([C@H](C)O)n3cc(C)nn3)CC2)n1	.	.	92*	.
O=C(COC(=O)C1CC(=O)N(Cc2ccccc2)C1)Nc1ccc([N+](=O)[O-])cc1Br (configuration not stated)	.	.	-6	.
O=C(Nc1ccccc1NC(=O)c1c(F)c(F)c(F)c(F)c1F)c1c(F)c(F)c(F)c(F)c1F	1.1	-16	82*	-7
CN(C)c1ccc(C=C2SC(=S)NC2=O)cc1	.	.	47	.
Oc1cccc(-c2nnc(-c3cccc(O)c3)nn2)c1	.	.	88*	.
O=C(Nc1ccc2nc(-c3ccco3)[nH]c2c1)c1ccco1	0.2	39	47	80*
COc1ccc(CCNC(=O)CN(c2ccc(C)cc2)S(=O)(=O)c2c(C)noc2C)cc1OC	1	2	-9	-2
O=C(N/N=C1\CCCc2ccccc21)c1ccc([N+](=O)[O-])cc1	0.4	29	25	61*
CN1CCN(c2ccccc2NC(=O)c2ccc([N+](=O)[O-])o2)CC1	.	.	60*	.
CC(C)CNC(=O)c1cccc(NC(=O)COc2cccc([N+](=O)[O-])c2)c1	1	18	21	-2
O=C(NC(=S)N1CCN(c2ccc(C(F)(F)F)cc2[N+](=O)[O-])CC1)c1cccs1	1.1	16	51*	-9

Bioassay records from PubChem.
